Data as given in ChEMBL document CHEMBL1123282, “Antiinflammatory activity of substituted 6-hydroxypyrimido[2,1-f]purine-2,4,8(1H,3H,9H)-triones. Atypical nonsteroidal antiinflammatory agents” (J Med Chem, 1986).
Values joined by “and” are separate entries in the source; they are usually repeats but may differ in a detail not shown here. Equal entries are not always repeated.

Key:
Rattus norvegicus [1] = test: Compound was tested for intestinal Ulcerogenic effect in rats, activity expressed as lesion score at a dose of 100 mg/kg; format: functional
In short: (§1)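 Normal fed rats were gavaged once daily for three consecutive days at 10–300 mg/kg and killed 24 h after the last dose. Intestines were examined for ulcers, recording incidence per group of 8 and a lesion score (±SE).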

Rattus norvegicus [2] = test: Tested in vivo for antiinflammatory activity against chronic adjuvant arthritic rat by prophylactic inhibition 2 degree paw after peroral administration of 9 mg/kg of dose; format: functional; conditions: route oral
In short: (§2)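 Prophylactic regimen, rats. Adjuvant is heat-killed Mycobacterium tuberculosis ground to a fine powder in paraffin oil (6 mg/mL); 0.1 mL is injected into the left hind paw. Oral drug is given 1 h before adjuvant challenge, then for 21 consecutive days; controls receive methyl cellulose. Left (1°) and right (2°) hind paw volumes are measured by plethysmograph.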

Rattus norvegicus [3] = test: Tested in vivo for antiinflammatory activity against chronic adjuvant arthritic rat by prophylactic inhibition 1 degree paw after peroral administration of 9 mg/kg of dose; format: functional; conditions: route oral; in short: as §2
Rattus norvegicus [4] = organism: Rattus norvegicus; test: Antiinflammatory activity on the development of collagen II arthritis in rats, measured based on animals positive for arthritis by the presence of bone lesions; format: functional
In short: (§3)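 Rats immunised with bovine articular-cartilage type II collagen (dissolved in 0.01 M AcOH for 24 h at 4 °C, dialysed against saline) mixed in equal volume with incomplete Freund's adjuvant. Paws were examined weekly for 7 weeks. An animal counted as arthritic at Δ paw volume ≥8.0 (injected paw) or ≥4.0 (noninjected paw). Bone lesions were scored on lateral-projection foot radiographs. 16 rats/group.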

Rattus norvegicus [5] = test: Antiinflammatory activity on the development of collagen II arthritis in rats, measured based on animals positive for arthritis by the presence of paw edema; format: functional; in short: as §3
[6] = biological target: Cyclooxygenase (Rattus norvegicus) (UniProt P35355+Q63921); test: In vitro inhibitory activity against Prostaglandin G/H synthase in rat neutrophils at a dose of 50 uM
Rattus norvegicus [7] = test: Antiinflammatory activity against collagen II arthritis in rats, activity % inhibition in noninjected paw edema; format: functional; parameters: concentration or dose not given beside the values; in short: as §3
[8] = biological target: T1, Polyunsaturated fatty acid 5-lipoxygenase (Rattus norvegicus) (UniProt P12527); test: In vitro inhibitory activity against Lipoxygenase in rat neutrophils at a dose of 50 uM
T1 sequence (whole entry): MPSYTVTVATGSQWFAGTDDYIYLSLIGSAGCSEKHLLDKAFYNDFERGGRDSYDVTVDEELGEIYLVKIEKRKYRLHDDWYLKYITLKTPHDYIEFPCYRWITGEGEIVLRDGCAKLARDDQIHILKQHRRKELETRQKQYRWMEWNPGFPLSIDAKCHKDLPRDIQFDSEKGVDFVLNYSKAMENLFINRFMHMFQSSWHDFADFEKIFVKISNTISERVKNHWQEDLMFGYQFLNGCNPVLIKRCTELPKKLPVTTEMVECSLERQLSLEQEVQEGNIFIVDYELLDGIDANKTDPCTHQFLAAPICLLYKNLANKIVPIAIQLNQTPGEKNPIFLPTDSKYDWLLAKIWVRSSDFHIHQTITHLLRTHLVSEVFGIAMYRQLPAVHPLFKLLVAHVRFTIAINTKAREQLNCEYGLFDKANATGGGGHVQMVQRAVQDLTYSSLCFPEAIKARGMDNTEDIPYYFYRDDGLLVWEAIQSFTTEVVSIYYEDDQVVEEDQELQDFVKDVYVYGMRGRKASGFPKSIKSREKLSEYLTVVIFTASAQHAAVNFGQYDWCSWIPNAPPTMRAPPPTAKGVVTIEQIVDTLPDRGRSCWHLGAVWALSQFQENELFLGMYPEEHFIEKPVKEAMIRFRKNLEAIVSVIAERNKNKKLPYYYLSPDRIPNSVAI
In short: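 Neutrophils come from the 4 h pleural exudate of male Wistar-Lewis rats given iv BSA plus intrapleural rabbit anti-BSA IgG. Cells are washed, red cells lysed with NH4Cl, and resuspended at about 5×10^6 cells/0.1 mL in Tris pH 7.4 with NaCl and 1 mM CaCl2. Cells are preincubated with compound 4 min at room temperature.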

Rattus norvegicus [9] = test: Antiinflammatory activity against collagen II arthritis in rats, activity% inhibition in injected paw edema; format: functional; parameters: concentration or dose not given beside the values; in short: as §3
Rattus norvegicus [10] = organism: Rattus norvegicus; test: Antiinflammatory activity by immune response to collagen II antigen in rats antibody titer was determined by passive hemagglutinination; format: functional
In short: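 In rats with bovine type II collagen/incomplete Freund's adjuvant arthritis, the antibody response to collagen II was titred by passive hemagglutination. The delayed-type hypersensitivity component, ear thickness 24 h after intrapinna antigen, was read at day 21.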

Rattus norvegicus [11] = test: Compound was tested for intestinal Ulcerogenic effect in rats, activity expressed as ulcer incidence at a dose of 30 mg/kg; format: functional; in short: as §1
Rattus norvegicus [12] = test: Compound was tested in vivo against chronic adjuvant arthritic rat by prophylactic inhibition 2 degree paw. Relative potency with respect to (8-Benzyl-5-hydroxy-1,3-dimethyl-6-propyl-1H,8H-1,3,4b,8,9-pentaaza-fluorene-2,4,7-trione); format: functional
Rattus norvegicus [13] = test: Compound was tested in vivo for antiinflammatory activity against chronic adjuvant arthritic rat by prophylactic inhibition 2 degree paw after peroral administration of 18 mg/kg of dose; conditions: po
Rattus norvegicus [14] = test: In vivo antiinflammatory activity against rats by RPAR(reverse passive Arthus reaction) synovitis method; format: functional; parameters: concentration or dose not given beside the values
In short: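 Lewis rats, oral drug or placebo 1 h before iv BSA (2.28 mg in saline), then intraarticular rabbit anti-BSA (0.54 mg) into one knee and saline into the other, under light anesthesia. Second oral dose at 3 h; the total of both doses is the calculated dose. About 17 h after induction, subpatellar tissue with synovium is excised and weighed. Response is antibody-minus-saline knee weight, tested by analysis of variance.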

Rattus norvegicus [15] = test: Compound was tested for intestinal Ulcerogenic effect in rats at a dose of 10 mg/kg; format: functional; in short: as §1
Rattus norvegicus [16] = test: Compound was tested for intestinal Ulcerogenic effect in rats at a dose of 30 mg/kg; format: functional; in short: as §1

CCCc1c(O)n(Cc2ccc(F)cc2)c2nc3c(c(=O)n(C)c(=O)n3C)n2c1=O
Lesion length (Rattus norvegicus [1]): 0 mm rat-1
inhibition in vivo at 9 mg/kg (Rattus norvegicus [2]): 49%
inhibition in vivo at 9 mg/kg (Rattus norvegicus [3]): 42%
Positive (Rattus norvegicus [4]): 18.8%
Positive (Rattus norvegicus [5]): 31.3%
inhibition [6]: 36%
Inhibition (Rattus norvegicus [7]): 54.9%
inhibition [8]: 0% and 8%
Inhibition (Rattus norvegicus [9]): 38.2%
Antibody titer (Rattus norvegicus [10]): 6.6
Ulcer incidence (Rattus norvegicus [11]): 0 number/group
Relative potency (Rattus norvegicus [12]): 1.2
inhibition in vivo at 18 mg/kg (Rattus norvegicus [13]): 49%
Inhibition (Rattus norvegicus [14]): 53%
Ulcer incidence (Rattus norvegicus [15]): 0 number/group

CC(C)=CCc1c(O)n(Cc2ccccc2)c2nc3c(c(=O)n(C)c(=O)n3C)n2c1=O
Lesion length (Rattus norvegicus [1]): 0.1 mm rat-1
inhibition in vivo at 9 mg/kg (Rattus norvegicus [2]): 76%
inhibition in vivo at 9 mg/kg (Rattus norvegicus [3]): 30%
Positive (Rattus norvegicus [4]): 40%
Positive (Rattus norvegicus [5]): 46.7%
inhibition [6]: 92%
Inhibition (Rattus norvegicus [7]): 10.1%
inhibition [8]: 17% and 22%
Antibody titer (Rattus norvegicus [10]): 10.9
Ulcer incidence (Rattus norvegicus [16]): 0 number/group
Ulcer incidence (Rattus norvegicus [11]): 0 number/group
Relative potency (Rattus norvegicus [12]): 3.1 and 4.3
Inhibition (Rattus norvegicus [14]): 26%
Ulcer incidence (Rattus norvegicus [15]): 0 number/group

CC(C)=CCc1c(O)n(Cc2ccc(F)cc2)c2nc3c(c(=O)n(C)c(=O)n3C)n2c1=O
inhibition in vivo at 9 mg/kg (Rattus norvegicus [2]): 35%
inhibition in vivo at 9 mg/kg (Rattus norvegicus [3]): 22%
Positive (Rattus norvegicus [4]): 14.3%
Positive (Rattus norvegicus [5]): 21.4%
inhibition [6]: 93%
Inhibition (Rattus norvegicus [7]): 80.6%
inhibition [8]: 21% and 22%
Inhibition (Rattus norvegicus [9]): 53.9%
Antibody titer (Rattus norvegicus [10]): 8.4
Ulcer incidence (Rattus norvegicus [16]): 0 number/group
Relative potency (Rattus norvegicus [12]): 4.8
inhibition in vivo at 18 mg/kg (Rattus norvegicus [13]): 69%
Inhibition (Rattus norvegicus [14]): 29%
